Laboratory results: ChEMBL document CHEMBL2202977, “Optimization and structure-activity relationships of a series of potent inhibitors of methicillin-resistant Staphylococcus aureus (MRSA) pyruvate kinase as novel antimicrobial agents” (Bioorg Med Chem, 2012)
Values after ≈ are worked out from the molar mass of the structure shown.

Assays:
[1] = biological target: Pyruvate kinase PKM (Homo sapiens) (UniProt P14618); test: Inhibition of human pyruvate kinase M1 at 10 uM by LDH assay
In short: (§1)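 Selected compounds were tested against mammalian PK isoforms M1, M2, R and L at the highest concentration, 10 µM. Results are given as percent inhibition.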

Staphylococcus aureus = test: Antimicrobial activity against Staphylococcus aureus RN4220 after 24 hrs broth microdilution method; format: functional
In short: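 MIC taken as the minimum concentration giving >98% growth inhibition of the named S. aureus strain (RN4220, ATCC 25923 or ATCC 29213). Values are single determinations or averages of n determinations. Vancomycin was run as control.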

[2] = biological target: Pyruvate kinase PKLR (Homo sapiens) (UniProt P30613); test: Inhibition of human pyruvate kinase R at 10 uM by LDH assay; in short: as §1
Chain of Pyruvate kinase PKLR (Homo sapiens) (P30613 whole entry, looked up): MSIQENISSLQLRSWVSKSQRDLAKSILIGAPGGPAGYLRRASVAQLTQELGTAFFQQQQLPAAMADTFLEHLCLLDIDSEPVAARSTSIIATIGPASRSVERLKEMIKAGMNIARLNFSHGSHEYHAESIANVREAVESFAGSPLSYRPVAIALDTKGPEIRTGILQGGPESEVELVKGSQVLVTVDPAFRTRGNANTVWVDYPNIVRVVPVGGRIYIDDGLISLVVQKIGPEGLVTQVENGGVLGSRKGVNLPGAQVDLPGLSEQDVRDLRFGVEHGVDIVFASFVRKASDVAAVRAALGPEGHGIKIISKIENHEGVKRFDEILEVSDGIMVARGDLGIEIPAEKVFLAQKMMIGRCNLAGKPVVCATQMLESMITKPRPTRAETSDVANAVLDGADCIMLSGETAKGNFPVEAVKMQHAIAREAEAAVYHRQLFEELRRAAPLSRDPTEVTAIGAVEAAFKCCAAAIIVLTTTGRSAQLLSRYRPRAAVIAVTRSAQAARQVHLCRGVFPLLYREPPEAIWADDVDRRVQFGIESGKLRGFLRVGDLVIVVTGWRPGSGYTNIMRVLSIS

Pyruvate kinase = biological target: T1, Pyruvate kinase (Staphylococcus aureus (strain MRSA252), UniProt Q6GG09); test: Inhibition of methicillin-resistant Staphylococcus aureus 252 pyruvate kinase by LDH assay; design: species or system Staphylococcus aureus subsp. aureus MRSA252
T1 sequence (Q6GG09 whole entry): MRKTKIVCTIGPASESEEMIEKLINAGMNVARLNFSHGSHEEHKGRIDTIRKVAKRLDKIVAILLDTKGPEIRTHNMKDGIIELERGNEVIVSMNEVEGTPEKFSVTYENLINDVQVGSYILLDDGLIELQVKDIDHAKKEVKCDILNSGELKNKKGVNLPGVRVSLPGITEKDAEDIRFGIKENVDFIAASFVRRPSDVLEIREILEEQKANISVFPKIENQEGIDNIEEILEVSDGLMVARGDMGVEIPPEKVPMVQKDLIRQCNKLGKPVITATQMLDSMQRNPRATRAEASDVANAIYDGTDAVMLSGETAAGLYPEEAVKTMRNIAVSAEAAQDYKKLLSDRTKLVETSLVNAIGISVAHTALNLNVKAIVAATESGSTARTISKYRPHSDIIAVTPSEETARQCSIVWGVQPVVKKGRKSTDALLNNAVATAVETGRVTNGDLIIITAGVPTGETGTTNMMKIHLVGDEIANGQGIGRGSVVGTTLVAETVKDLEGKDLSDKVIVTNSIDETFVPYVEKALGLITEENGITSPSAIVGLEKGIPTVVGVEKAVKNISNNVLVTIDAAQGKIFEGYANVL
In short: (§2)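 MRSA pyruvate kinase activity was measured by a previously described procedure. IC50 was calculated from triplicate 15-point titrations, or averaged over n such determinations. Where no IC50 was obtained, the value is % inhibition at the highest concentration tested.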

[3] = biological target: T2, Pyruvate kinase (Staphylococcus aureus (strain MRSA252)) (UniProt Q6GG09); test: Inhibition of methicillin-resistant Staphylococcus aureus 252 pyruvate kinase at 10 uM by LDH assay; settings: Staphylococcus aureus subsp. aureus MRSA252; in short: as §2
T2 sequence (whole entry): T1 sequence (Q6GG09 whole entry)

[4] = biological target: Pyruvate kinase PKLR (Homo sapiens) (UniProt P30613); test: Inhibition of human pyruvate kinase L at 10 uM by LDH assay; in short: as §1
[5] = biological target: Pyruvate kinase PKM (Homo sapiens) (UniProt P14618); test: Inhibition of human pyruvate kinase M2 at 10 uM by LDH assay; in short: as §1

Chain of Pyruvate kinase PKM (Homo sapiens) (P14618 2-531 limits assumed): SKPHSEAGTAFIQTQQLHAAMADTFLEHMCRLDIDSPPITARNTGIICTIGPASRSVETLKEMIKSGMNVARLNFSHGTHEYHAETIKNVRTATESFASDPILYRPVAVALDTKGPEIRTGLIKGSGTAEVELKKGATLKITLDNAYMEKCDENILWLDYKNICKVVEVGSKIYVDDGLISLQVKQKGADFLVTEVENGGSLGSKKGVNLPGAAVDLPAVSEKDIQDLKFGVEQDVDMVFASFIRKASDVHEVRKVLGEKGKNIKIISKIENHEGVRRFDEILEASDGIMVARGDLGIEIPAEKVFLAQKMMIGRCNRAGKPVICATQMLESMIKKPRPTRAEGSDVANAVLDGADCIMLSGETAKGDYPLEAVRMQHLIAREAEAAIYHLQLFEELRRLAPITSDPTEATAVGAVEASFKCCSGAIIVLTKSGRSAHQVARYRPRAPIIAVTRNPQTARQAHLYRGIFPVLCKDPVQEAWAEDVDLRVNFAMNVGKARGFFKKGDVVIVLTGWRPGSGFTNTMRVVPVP

Row | Structure (SMILES) | inhibition [1] [%] | MIC>98 (Staphylococcus aureus) [mg/L] | inhibition [2] [%] | IC50 (Pyruvate kinase) [µM] | inhibition [3] [%] | inhibition [4] [%] | inhibition [5] [%]
1 | C/C(=N\NC(=O)c1cc(Br)ccc1O)c1cc2cc(Br)ccc2[nH]1 | 21.6 | >226 | 10.7 | 0.049 | 72.2 | 6.8 | 8.3
2 | C/C(=N\NC(=O)c1cc(Br)ccc1O)c1cc2cc(F)ccc2[nH]1 | -4.6 | >195 | -1.6 | 0.049 | 97 | -0.5 | 0.4
3 | COc1ccc2[nH]c(/C(C)=N/NC(=O)c3cc(Br)ccc3O)cc2c1 | 7.2 | >80 | 5.2 | 0.178 | 89.3 | 3.9 | 2.2
4 | CC(=NNC(=O)c1cc(Br)ccc1O)c1cc2ccc(Br)cc2n1C (mixture of isomers) | – | 1 | – | 0.017 | – | – | –
5 | C/C(=N\NC(=O)c1cc(Br)ccc1O)c1cc2ccccc2[nH]1 | 4.6 | >186 | -8.7 | 0.085 | 98.1 | -6.9 | 4.3
6 | CC(=NNC(=O)c1cc(Br)ccc1O)c1cc2c(F)c(F)ccc2n1C (mixture of isomers) | – | 2 | – | 0.145 | – | – | –
7 | C/C(=N\NC(=O)c1cc(Br)ccc1O)c1cc2ccccc2s1 | 10.2 | >195 | 12.5 | 0.286 | 96.4 | 7.3 | -1.1
8 | C/C(=N\NC(=O)c1cc(Br)ccc1O)c1nc2ccccc2[nH]1 | 7.6 | >187 | -1.4 | 0.091 | 96.4 | 2.1 | 6.7
9 | CC(=NNC(=O)c1cc(Br)ccc1O)c1cc2cc(F)c(F)cc2n1C (mixture of isomers) | – | 1.6 | 9 | 0.061 | 95.4 | -2.4 | -8.1
10 | CC(=NNC(=O)c1cc(Br)ccc1O)c1nc2ccccc2n1C (mixture of isomers) | -3 | >194 | 7.1 | 0.227 | – | -1.3 | 0.5
11 | C/C(=N\NC(=O)c1cc(Br)ccc1O)c1cc2cc(C(F)(F)F)ccc2[nH]1 | – | – | – | – | 46 | – | –
12 | C/C(=N\NC(=O)c1cc(Br)ccc1O)c1cc2cc(I)ccc2[nH]1 | – | >64 | – | 0.043 | – | – | –
13 | CC(=NNC(=O)c1cc(Br)ccc1O)c1cc2cc(Br)ccc2n1C (mixture of isomers) | 19.5 | 1.4 | 14.2 | 0.146 | – | 9.2 | 11.9
14 | C/C(=N\NC(=O)c1ccccc1)c1cc2ccccc2[nH]1 | – | >139 | – | – | 28 | – | –
15 | C/C(=N\NC(=O)c1ccccn1)c1cc2ccccc2[nH]1 | – | >139 | – | – | 15 | – | –
16 | C/C(=N\NC(=O)c1cc(-c2ccccc2)ccc1O)c1cc2ccccc2[nH]1 | – | – | – | – | 20 | – | –
17 | Cn1c(C=NNC(=O)c2cc(Br)ccc2O)cc2ccccc21 (mixture of isomers) | – | >186 | – | 3.09 | – | – | –
18 | CC/C(=N\NC(=O)c1cc(Br)ccc1O)c1cc2ccccc2[nH]1 | 6.6 | 9.7 (≈ 25.1 µM) | 4.8 | 0.126 | 99.2 | 3.6 | -2.4
19 | O=C(N/N=C/c1cc2ccccc2[nH]1)c1cc(Br)ccc1O | -7.2 | >179 | -0.5 | 0.863 | 89.9 | 0.2 | -1.4
20 | CC(=NNC(=O)c1cc(Br)ccc1O)c1nc2ccccc2s1 | – | >78 | – | 0.224 | – | – | –

Row | Structure (SMILES) | inhibition [1] [%] | MIC>98 (Staphylococcus aureus) [mg/L] | inhibition [2] [%] | IC50 (Pyruvate kinase) [µM] | inhibition [3] [%] | inhibition [4] [%] | inhibition [5] [%]
21 | COc1cc(O)c(C(=O)NN=C(C)c2cc3ccccc3n2C)cc1Br (mixture of isomers) | – | >167 | – | 0.841 | – | – | –
22 | C/C(=N\NC(=O)c1ccccc1O)c1cc2ccccc2[nH]1 | – | 59 (≈ 201 µM) | – | 8.62 | – | – | –
23 | COc1ccc(Br)cc1S(=O)(=O)N/N=C(\C)c1cc2c(F)c(F)ccc2[nH]1 | – | – | – | – | 11 | – | –
24 | C/C(=N\OC(=O)c1cc(Br)ccc1O)c1cc2ccccc2n1C | – | >155 | – | – | 34 | – | –
25 | CCC(=NNC(=O)c1cc(Br)ccc1O)c1cc2ccccc2n1C (mixture of isomers) | -4.3 | 5 | -1.9 | 0.461 | 99.1 | 2.7 | -1.5
26 | C/C(=N\NC(=O)c1cc(Br)cc(Br)c1O)c1cc2ccccc2[nH]1 | – | 64 (≈ 142 µM) | – | 0.074 | – | – | –
27 | C#CCOc1ccccc1C(=O)N/N=C(\C)c1cc2cc(Br)ccc2[nH]1 | 20.2 | >205 | 24 | 0.064 | 93.2 | 23.1 | 2.5
28 | COc1cc(O)c(C(=O)N/N=C(\C)c2cc3ccccc3[nH]2)cc1Br | – | >161 | – | 0.324 | – | – | –
29 | COc1ccc(Br)cc1C(=O)O/N=C(\C)c1cc2ccccc2n1C | – | >161 | – | – | 33 | – | –
30 | CC(=NNC(=O)c1cc(Br)ccc1O)c1cc2cc(Cl)ccc2n1C (mixture of isomers) | 14.8 | 1.3 | 6.9 | 0.228 | 92.3 | 5.7 | 3.7
31 | CC(=NNC(=O)c1cc(Br)ccc1O)c1cc2cc(F)ccc2n1C (mixture of isomers) | -4.5 | 3.3 | -2.9 | 0.165 | 96.1 | -2.3 | –
32 | C/C(=N\NC(=O)c1cc(Br)ccc1O)c1cc2cc(Cl)ccc2[nH]1 | 4.4 | >81 | 2.4 | 0.052 | 80.1 | 0.1 | 4.6
33 | COc1ccc2c(c1)cc(C(C)=NNC(=O)c1cc(Br)ccc1O)n2C (mixture of isomers) | -2.8 | 10.4 | 5.5 | 0.794 | 71.3 | 2.8 | –
34 | C/C(=N\NC(=O)c1cccc(Br)c1)c1cc2ccccc2[nH]1 | – | >178 | – | 8.15 | – | – | –
35 | C/C(=N\NC(=O)c1cc(C(C)C)cc(C(C)C)c1O)c1cc2ccccc2[nH]1 | – | – | – | – | 40 | – | –
36 | C/C(=N\NC(=O)c1ccc(Br)cc1O)c1cc2ccccc2[nH]1 | – | – | – | 1.31 | – | – | –
37 | COc1ccc(Br)cc1S(=O)(=O)N/N=C(\C)c1cc2ccccc2[nH]1 | – | – | – | – | 12 | – | –
38 | C/C(=N\NC(=O)c1cc(Br)ccc1O)c1cc2cc(F)c(F)cc2[nH]1 | – | >82 | – | 0.02 | – | – | –
39 | C/C(=N\NC(=O)c1cc(Br)ccc1O)c1cc2c(F)c(F)ccc2[nH]1 | – | 41 (≈ 100 µM) | – | 0.024 | – | – | –
